In brackets after ≈: the same amount, converted by molar mass.
Legend:
Plasmodium falciparum [1] = assay: Antiplasmodial activity against chloroquine-sensitive Plasmodium falciparum 3D7 by [3H]hypoxanthine incorporation; assay type: functional, organism-based
Plasmodium falciparum [2] = assay: Antiplasmodial activity against chloroquine-resistant Plasmodium falciparum W2 by [3H]hypoxanthine incorporation; assay type: functional, organism-based
Plasmodium falciparum [3] = assay: Antiplasmodial activity against chloroquine-resistant Plasmodium falciparum K1 by [3H]hypoxanthine incorporation; assay type: functional, organism-based
[4] = Lipophilicity, Log D at pH 7.4; assay type: physicochemical; settings: buffer
[5] = Lipophilicity, Log D at pH 7.2; assay type: physicochemical; settings: buffer
[6] = Lipophilicity, Log D at pH 5.5; assay type: physicochemical; settings: buffer
Candida albicans = assay: Antifungal activity against Candida albicans; assay type: functional
Pichia kudriavzevii = assay: Antifungal activity against Candida krusei ATCC 6258; assay type: functional
Candida parapsilosis = assay: Antifungal activity against Candida parapsilosis ATCC 22019; assay type: functional; settings: Lodderomyces parapsilosis
Cryptococcus neoformans = assay: Antifungal activity against Cryptococcus neoformans; assay type: functional
Aspergillus flavus = assay: Antifungal activity against Aspergillus flavus ATCC 204304; assay type: functional
Aspergillus fumigatus [7] = assay: Antifungal activity against Aspergillus fumigatus; assay type: functional
[8] = Cytotoxicity against mouse NSO cells after 48 hrs by MTT assay; assay type: cell-based; settings: read-out: TC50
How it was run: (§1)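 NSO (3000 cells/well) and Daudi (300 cells/well) cells were grown in RPMI 1640 with 5% FCS. Compounds in DMSO were added 12 h after plating and left 48 h. MTT was then added (20 µL of 5 mg/mL stock, 2 h, 37 °C), followed by SDS/DMF lysis buffer overnight, with OD read at 570 nm. TC50 is reported; at least two experiments in triplicate.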

[9] = Cytotoxicity against human Daudi cells after 48 hrs by MTT assay; assay type: cell-based; settings: read-out: TC50; how it was run: as §1
[10] = Cytotoxicity against human lymphocytes after 48 hrs by MTT assay; assay type: cell-based, Lymphocyte; settings: read-out: TC50
How it was run: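 Donor PBMC were separated on Ficoll-Hypaque and stimulated with 5 µg/mL PHA, then plated at 20000 cells/well. Compounds in DMSO were added 12 h later and left 48 h. Read-out was MTT formazan (2 h, 37 °C), extracted overnight in SDS/DMF buffer, with OD at 570 nm. TC50 is reported; at least two runs in triplicate.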

Plasmodium chabaudi [11] = assay: Antimalarial activity against Plasmodium chabaudi AS infected CD1 mice (Mus musculus) assessed as suppression of parasitaemia at 50mg/kg, perorally after 4 days; assay type: functional
How it was run: (§2)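 Female CD1 mice (20–25 g) got 0.2 mL i.v. of donor blood diluted to 1% parasitaemia (1 × 10^7 infected erythrocytes/mL). Oral dosing started 2–4 h post-inoculation as a 0.2 mL bolus once daily for 4 days, in 10% Tween-80/EtOH plus sterile PBS. On day 5, Giemsa-stained smears were read by microscopy. % suppression = [(C−T)/C]×100; five mice per group.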

Plasmodium falciparum [12] = assay: Antiplasmodial activity against chloroquine-sensitive Plasmodium falciparum D10 by parasite lactate dehydrogenase assay; settings: D10, 72 h
Plasmodium berghei [13] = assay: Reduced parasitemia in Plasmodium berghei ANKA infected CD1 mice (Mus musculus) at 30 mg/kg dose after 4 days; parameters: scale not given: the % may be the effect or the level left
Plasmodium falciparum [14] = assay: Antiplasmodial activity against chloroquine-sensitive Plasmodium falciparum D10 by [3H]hypoxanthine incorporation; assay type: functional, organism-based
[15] = Cytotoxicity against human KB cells by MTT assay; assay type: cell-based; settings: read-out: TC50 (the source's name)
Plasmodium chabaudi [16] = assay: Antimalarial activity against Plasmodium chabaudi AS infected CD1 mice (Mus musculus) assessed as suppression of parasitaemia at 10 mg/kg, perorally after 4 days; assay type: functional; settings: route oral; how it was run: as §2
Plasmodium berghei [17] = assay: Reduced parasitemia in Plasmodium berghei ANKA infected CD1 mice (Mus musculus) at 10 mg/kg peroral dose after 4 days; assay type: functional; parameters: scale not given: the % may be the effect or the level left; settings: route oral; how it was run: as §2
Aspergillus fumigatus [18] = assay: Antifungal activity against itraconazole resistant Aspergillus fumigatus; assay type: functional
Plasmodium berghei [19] = assay: Reduced parasitemia in Plasmodium berghei ANKA infected CD1 mice (Mus musculus) at 150 mg/kg peroral dose after 4 days; assay type: functional; parameters: scale not given: the % may be the effect or the level left; settings: route oral; how it was run: as §2

Compound	IC50 (Plasmodium falciparum [1])	IC50 (Plasmodium falciparum [2])	IC50 (Plasmodium falciparum [3])	IC50 (Plasmodium falciparum [12])	CC50 [15]	further results
Clc1ccc(C(c2ccc(CN3CCCC3)cc2)(c2ccc(CN3CCCC3)cc2)n2ccnc2)cc1	26.1 nM	39.2 nM	11.7 nM	48.4 nM		logD [4]: 1.56; logD [5]: 1.4; logD [6]: 0.67; MIC (Candida albicans): > 32 µg/mL; MIC (Pichia kudriavzevii): > 32 µg/mL; MIC (Candida parapsilosis): > 32 µg/mL; MIC (Cryptococcus neoformans): > 32 µg/mL; MIC (Aspergillus flavus): > 32 µg/mL; MIC (Aspergillus fumigatus [7]): > 32 µg/mL; CC50 at 48 h [8]: 47000 nM; CC50 at 48 h [9]: 58700 nM; CC50 at 48 h [10]: 68500 nM; Activity (Plasmodium chabaudi [11]): 94%
Clc1ccc(C(c2ccccc2)(c2ccc(CN3CCCC3)cc2)n2ccnc2)cc1 (racemic)						logD [4]: 3.33; logD [5]: 3.13; logD [6]: 1.72; MIC (Candida albicans): 32 µg/mL (≈ 74.8 µM); MIC (Pichia kudriavzevii): 16 µg/mL (≈ 37.4 µM); MIC (Candida parapsilosis): 32 µg/mL (≈ 74.8 µM); MIC (Cryptococcus neoformans): 32 µg/mL (≈ 74.8 µM); MIC (Aspergillus flavus): > 32 µg/mL; MIC (Aspergillus fumigatus [7]): > 32 µg/mL; CC50 at 48 h [8]: 51500 nM; CC50 at 48 h [9]: 58500 nM; CC50 at 48 h [10]: 70300 nM; Activity (Plasmodium chabaudi [11]): 94.8%; Activity (Plasmodium berghei [13]): 37.6%
CCN(CC)Cc1ccc(C(c2cccc(Cl)c2)n2cncn2)cc1 (racemic)	> 10000 nM	> 10000 nM	3700 nM			IC50 (Plasmodium falciparum [14]): > 10000 nM
c1ccc2c(C(c3ccc(CN4CCCC4)cc3)n3ccnc3)ccnc2c1 (racemic)	5030 nM	1790 nM	379 nM	7480 nM		
Clc1cccc(C(c2ccc(CN3CCNCC3)cc2)n2ccnc2)c1 (racemic)	411 nM	327 nM	354 nM	516 nM		
Clc1cccc(C(c2ccncc2)(c2ccc(CN3CCCC3)cc2)n2ccnc2)c1 (racemic)	587 nM	415 nM	510 nM	1230 nM		
Clc1ccc2c(C(c3ccccc3)(c3ccc(CN4CCCC4)cc3)n3ccnc3)ccnc2c1 (racemic)	148 nM	10 nM	60 nM	168 nM	51800 nM	
Clc1ccc(C(c2ccc(CN3CCCC3)cc2)(c2cccs2)n2ccnc2)cc1 (racemic)	3570 nM	6690 nM	1780 nM	1360 nM		
CCN(CC)Cc1ccc(C(c2cccc(Cl)c2)n2ccnc2)cc1 (racemic)	1290 nM	452 nM	282 nM	1890 nM		
Clc1cccc(C(c2ccc(CN3CCCC3)cc2)(c2cccs2)n2ccnc2)c1 (racemic)	4270 nM	1040 nM	1270 nM	7170 nM		
Clc1ccc(C(c2ccccc2)(c2ccc(CN3CCOCC3)cc2)n2ccnc2)cc1 (racemic)	561 nM			726 nM		CC50 at 48 h [8]: 16000 nM; CC50 at 48 h [9]: 15600 nM; CC50 at 48 h [10]: 13300 nM
Fc1ccc(C(c2ccc(Cl)cc2)(c2ccc(CN3CCCC3)cc2)n2ccnc2)cc1 (racemic)	82 nM	1.5 nM	380 nM	118 nM	8200 nM	
CCN(CC)Cc1ccc(C(c2ccccc2)(c2ccc(Cl)cc2)n2ccnc2)cc1 (racemic)		41.4 nM	0.48 nM	415 nM		
Clc1cccc(C(c2ccnc3ccccc23)n2ccnc2)c1 (racemic)	> 10000 nM	> 10000 nM	4290 nM			IC50 (Plasmodium falciparum [14]): > 10000 nM
Clc1cccc(C(c2ccc(CN3CCCC3)cc2)(c2ccoc2)n2ccnc2)c1 (racemic)	101 nM	167 nM		238 nM		
Clc1ccc(C(c2ccccc2)(c2ccc(CN3CCNCC3)cc2)n2ccnc2)cc1 (racemic)	55.4 nM			84.1 nM		CC50 at 48 h [8]: 16200 nM; CC50 at 48 h [9]: 15800 nM; CC50 at 48 h [10]: 13700 nM
Fc1ccc(C(c2ccc(CN3CCCC3)cc2)(c2ccnc3cc(Cl)ccc23)n2ccnc2)cc1 (racemic)	66.9 nM	2 nM	67 nM	85.8 nM	33000 nM	MIC (Candida albicans): 8 µg/mL (≈ 16.1 µM); MIC (Pichia kudriavzevii): > 32 µg/mL; MIC (Candida parapsilosis): > 32 µg/mL; MIC (Cryptococcus neoformans): > 32 µg/mL; MIC (Aspergillus flavus): > 32 µg/mL; MIC (Aspergillus fumigatus [7]): > 32 µg/mL; Activity (Plasmodium chabaudi [11]): 99.4%
Clc1ccc(C(c2ccccc2)(c2ccc(CN3CCCC3)cc2)n2cnc3ccccc32)cc1 (racemic)	379 nM	376 nM	23 nM	1030 nM		
Clc1ccc(C(c2ccccc2)(c2ccc(CN3CCCC3)cc2)N2CCNCC2)cc1 (racemic)	3840 nM	1560 nM	3510 nM		20900 nM	IC50 (Plasmodium falciparum [14]): > 10000 nM
Clc1cccc(C(c2ccc(CN3CCCC3)cc2)(c2nccs2)n2ccnc2)c1 (racemic)	314 nM	1850 nM	66.7 nM	484 nM		CC50 at 48 h [8]: 52900 nM; CC50 at 48 h [9]: 57500 nM; CC50 at 48 h [10]: 80500 nM; Activity (Plasmodium chabaudi [11]): 73.1%
Clc1ccc(C(c2ccc(CN3CCCC3)cc2)(c2nccs2)n2ccnc2)cc1 (racemic)	177 nM	80 nM	180 nM	300 nM	64200 nM	
Clc1cccc(C(c2ccc(CN3CCCC3)cc2)(c2ccccn2)n2ccnc2)c1 (racemic)	349 nM	157 nM	155 nM	619 nM	27200 nM	
CC(C)(C)OC(=O)N1CCN(Cc2ccc(C(c3cccc(Cl)c3)n3ccnc3)cc2)CC1 (racemic)	4110 nM	1520 nM	1070 nM	5260 nM		
Clc1ccc2c(C(c3ccc(CN4CCCC4)cc3)n3ccnc3)ccnc2c1 (racemic)	1810 nM	1170 nM	745 nM	1630 nM		
CCN(CC)CCCC(C)Nc1ccnc2cc(Cl)ccc12 (centres undefined) [CHLOROQUINE]					207000 nM	Activity (Plasmodium chabaudi [16]): 100%; Activity (Plasmodium berghei [17]): 89.1%
Clc1ccccc1C(c1ccccc1)(c1ccccc1)n1ccnc1 [CLOTRIMAZOLE]					88100 nM	MIC (Candida albicans): 0.03 µg/mL (≈ 0.087 µM); MIC (Pichia kudriavzevii): 2 µg/mL (≈ 5.8 µM); MIC (Candida parapsilosis): 2 µg/mL (≈ 5.8 µM); MIC (Cryptococcus neoformans): 2 µg/mL (≈ 5.8 µM); MIC (Aspergillus flavus): 4 µg/mL (≈ 11.6 µM); MIC (Aspergillus fumigatus [7]): 4 µg/mL (≈ 11.6 µM); MIC (Aspergillus fumigatus [18]): 4 µg/mL (≈ 11.6 µM); Activity (Plasmodium chabaudi [11]): 6%; Activity (Plasmodium berghei [19]): 28.3%

From ChEMBL document CHEMBL1142373 (J Med Chem, 2008)
